An excerpt weighted towards active compounds, which were near 3.4% of everything screened.
CHT block: human CHT choline transport inhibition | Q9GZV3 | CHT-expressing cells, membrane potential dye, choline response; hits give low values | B-score at 10 µM | 310,000 compounds, 0.86% hits | AID 488975;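 active = B-score over 3 SD under the library average, and starting fluorescence ratio not unusually high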;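 note: choline stimulus applied at its EC90 after an EC20 pre-addition; B-score computed on integrated fluorescence ratio after choline addition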
Target sequence (Q9GZV3 whole entry, looked up): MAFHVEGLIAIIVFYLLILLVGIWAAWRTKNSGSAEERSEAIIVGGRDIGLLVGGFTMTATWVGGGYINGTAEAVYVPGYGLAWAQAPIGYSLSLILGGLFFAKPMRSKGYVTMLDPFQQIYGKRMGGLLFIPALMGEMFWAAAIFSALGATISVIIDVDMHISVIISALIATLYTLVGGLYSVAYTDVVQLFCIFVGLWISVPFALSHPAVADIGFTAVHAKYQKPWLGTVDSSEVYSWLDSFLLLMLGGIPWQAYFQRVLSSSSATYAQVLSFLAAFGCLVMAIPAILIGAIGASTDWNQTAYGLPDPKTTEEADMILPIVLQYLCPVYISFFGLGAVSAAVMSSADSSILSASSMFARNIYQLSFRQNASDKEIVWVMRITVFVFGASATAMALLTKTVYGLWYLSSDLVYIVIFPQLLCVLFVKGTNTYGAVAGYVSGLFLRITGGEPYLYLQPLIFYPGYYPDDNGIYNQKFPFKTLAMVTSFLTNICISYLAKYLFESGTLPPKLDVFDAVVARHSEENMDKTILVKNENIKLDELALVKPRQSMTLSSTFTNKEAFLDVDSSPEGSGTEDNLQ
ANO1 activ: activates or potentiates the mouse TMEM16A chloride channel; HEK293 TMEM16A/YFP-H148Q/I152L, iodide quench fluorescence; hits give low values; 340,000 compounds, 0.3% hits; B-score at 10 µM; Q8BHY3;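 active = fluorescence-ratio B-score plate-corrected deviation score at least 3 library SD below zero, with starting fluorescence score within 5 deviations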;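 note: channel opened by trigger with iodide after compound preincubation; score built on the fluorescence ratio of max minus min over baseline; more negative score means more quench and so TMEM16A activation or potentiation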
VIM-2 inh: blocks Pseudomonas aeruginosa VIM-2 metallo-beta-lactamase; 290,000 compounds, 0.89% hits; inhibition, % at 5.6 µM; purified VIM-2, nitrocefin hydrolysis, epi-absorbance fluorescence;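 active = inhibition above the mean of all tested compounds plus 3 SD, cutoff set per screening run, cut at about 7.5% in these data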;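 note: red hydrolysis product quenches plate fluorescence so inhibitors raise well fluorescence; 0% = enzyme with DMSO and 100% = DMSO without enzyme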
IMP-1 inhibitor: inhibitors of Pseudomonas aeruginosa IMP-1 metallo-beta-lactamase. 290,000 compounds, 0.45% hits. purified IMP-1, nitrocefin hydrolysis, epi-absorbance fluorescence. inhibition, % at 5.6 µM;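 active = inhibition above the mean plus 3 SD of all compounds in the same screening run, cut at about 4.5% in these data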;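 note: 0% = IMP-1 with DMSO and 100% = DMSO wells lacking enzyme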
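System – purified recombinant IMP-1 beta-lactamase · Input – IMP-1 dispensed at 0.2 nM · Timing – 15 min preincubation plus 25 min reaction at 25 °C · Signal – Epi-absorbance fluorescence, 480 nm excitation, 530 nm emission · Measure – percent IMP-1 inhibition derived from blank-referenced optical density · Controls – Enzyme-plus-DMSO low control, enzyme-free DMSO high control · Replication – singlicate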
TMEM16A inh: inhibitors of mouse TMEM16A calcium-activated chloride channel; HEK293 TMEM16A/YFP iodide influx fluorescence, ionomycin; 310,000 compounds, 1.2% hits; AID 588511; Q8BHY3; normalized B-score (activity score, 25-100; higher = stronger inhibition) at 10 µM;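 active = ratio plate-corrected score three or more library SD toward inhibition, starting fluorescence score within five deviations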;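 note: score derived from kinetic fluorescence span divided by baseline fluorescence per well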
CHT allo act: allosterically activates the human high affinity choline transporter. Q9GZV3. CHT-expressing cells, membrane potential dye, choline EC20; hits give high values; LV-AA mutant CHT in HEK293 cells. B-score at 10 µM. 310,000 compounds, 0.49% hits;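 active = initial fluorescence not abnormally high and integrated response B-score, plate-corrected, over 3 SD above library mean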
CHT block conf: human CHT inhibition, confirmatory screen; shares compounds with CHT block; CHT-expressing cells, choline membrane potential dye; LV-to-AA substituted CHT, HEK293 cells; CHT activity remaining % of control (hits give low values), % at 10 µM; 2,400 compounds, 70% hits; AID 493221;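 active = choline transporter activity left, mean of duplicates at 10 µM, below buffer-only control mean minus 3 SD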;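 note: depolarization triggered by choline at its EC90 following an EC20 pre-addition; 0% = hemicholinium-3 full block and 100% = buffer-only control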
HEK293 CHT ctr: activity in parental HEK293 cells lacking CHT; shares compounds with CHT block; membrane potential dye, choline response; active = decrease or increase beyond buffer ±3SD; membrane potential ratio readout (active if shifted either direction beyond buffer ±3SD; no single direction) at 10 µM; 2,400 compounds, 4% hits;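 note: parental cells lack the transporter so any hit is non-specific; ratio is peak minus trough fluorescence over baseline after EC90 choline challenge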
Active calls of the source: *; i = inactive; / = no result shown.

SMILES	CHT block	ANO1 activ	VIM-2 inh	IMP-1 inhibitor	TMEM16A inh	CHT allo act	CHT block conf	HEK293 CHT ctr
COc1ccc(CSc2nc3nc(C)cc(C)n3n2)cc1F	-6*	i	-1	-3	i	i	46%*	i
COc1ccc(NC(=O)N(C)C[C@H]2Oc3c(NC(=O)c4nc5ccccc5s4)cccc3C(=O)N([C@@H](C)CO)C[C@H]2C)cc1	/	i	/	/	/	/	/	/
CCCN(CC1CC1)C(=O)CSc1ncnc2sc(C)c(C)c12	i	i	5	-4	i	i	/	/
COc1ccccc1C(CNC(=O)C(CCSC)NS(=O)(=O)c1ccccc1F)N1CCCC1 (configuration not stated)	i	i	/	/	i	i	/	/
CCOC(=O)C1CCCN(C(=O)Cc2c(F)cccc2Cl)C1 (configuration not stated)	-5.7*	i	-2	-2	i	i	53%*	i
Cc1cc(C)nc(SCc2cc(=O)c(OC(=O)c3ccc(Br)o3)co2)n1	-8.2*	i	1	-2	i	i	14%*	i
COc1ccc(C)cc1CN(C)c1ccc(S(=O)(=O)N2CCN(C)CC2)cn1	/	i	/	/	/	/	/	/
Cc1cc(=O)[nH]c(SCCOc2ccc(OC(C)C)cc2)n1	-5*	i	-2	-4	i	i	i	i
CC1CN(CC(=O)Nc2cccc(C(=O)Nc3cccc(C(F)(F)F)c3)c2)CC(C)O1 (configuration not stated)	i	i	-4	-3	i	i	/	/
Cc1ccccc1OCc1nc2ccccc2c(=O)n1/N=C/c1c[nH]c2ccccc12	i	i	-4	-1	i	i	/	/
CN1C[C@@H]2[C@@H]3C(=O)N(C)C(=O)[C@@H]3[C@](Cc3ccccc3)(C1=O)N2C(=O)c1ccc(F)cc1	/	i	/	/	/	/	/	/
Cc1ccc(NC(=S)Nc2cccc3cnccc23)cc1C	-5.9*	i	0	0	i	i	54%*	i
Cc1ccccc1CNS(=O)(=O)c1ccc2c(c1)OCCO2	-5.8*	i	3	0	i	i	64%*	i
Cc1noc(C)c1COC(=O)c1ccc(F)c(S(=O)(=O)N2CCCCC2)c1	-5*	i	-1	-3	i	i	69%*	i
CC1CCC(NC(=O)c2cccc(S(=O)(=O)N3CCN(C)CC3)c2)CC1 (configuration not stated)	-13*	i	/	/	i	i	9.1%*	i
CC(=O)OC1(C(C)=O)CCC2C3CC(Cl)C4=CC(=O)CCC4(C)C3CCC21C (configuration not stated)	/	i	/	/	/	/	/	/
Cc1ccc(S(=O)(=O)N2CCC(=O)N(C(COCc3ccccc3)Cc3ccccc3)CC2)cc1 (configuration not stated)	i	i	-4	-2	i	i	/	/
COc1cccc(CSc2nnc(CSc3nc4nc(C)cc(C)n4n3)s2)c1	i	i	-1	-2	i	i	/	/
COCCN(C(=O)CCSc1ccc(F)cc1)c1c(N)n(Cc2ccccc2)c(=O)[nH]c1=O	/	i	/	/	/	/	/	/
O=S(=O)([N-]c1nc2ccccc2nc1-[n+]1ccccc1)c1ccccc1	i	i	0	-1	i	i	/	/
O=C(c1n[nH]c2ccccc12)N1CCN(S(=O)(=O)c2ccc(Cl)cc2)CC1	/	i	/	/	/	/	/	/
CC(NC(=O)c1ccc(F)cc1)c1ccc2c(c1)CCCC2 (configuration not stated)	-6.2*	i	-1	-2	i	i	41%*	i
CC1CCCN(C(=O)C2CCC(CNc3c(N4CCCCC4)c(=O)c3=O)CC2)C1 (configuration not stated)	-6*	i	-2	-1	i	i	i	i
Cc1cccc(N2CCN(C(=O)Cc3c(C(=O)O)[nH]c4ccc(Cl)cc34)CC2)c1C	-11*	i	-3	-3	i	i	56%*	i
COc1cc(OC)c(N2CC(C(=O)Nc3cccc(C(=O)NC4CC4)c3)CC2=O)cc1Cl (configuration not stated)	/	i	/	/	/	/	/	/
SMILES	CHT block	ANO1 activ	VIM-2 inh	IMP-1 inhibitor	TMEM16A inh	CHT allo act	CHT block conf	HEK293 CHT ctr
CCOC(=O)c1cnc2c(Cl)cc(Cl)cc2c1NCCOCCO	-10*	i	5	-2	i	i	34%*	i
O=C(CSc1nnc(-c2ccc(O)cc2)n1Cc1ccco1)N1CCc2ccccc2C1	-5.8*	i	0	-2	i	i	i	i
CCCCCn1c(=O)[nH]c2cc(C(=O)NCCCN3CCCCC3CC)ccc2c1=O (configuration not stated)	-6*	i	1	-1	i	i	41%*	i
COc1ccc(C=C2SC(=O)NC2=O)cc1OC	/	i	/	/	/	/	/	/
Cc1ccc(C(=O)CCC(=O)Nc2ccccc2F)cc1	i	i	0	0	i	i	/	/
NC(=O)CC(NC(=O)c1ccccc1)c1ccc(N2CCCCCCC2)c([N+](=O)[O-])c1 (configuration not stated)	-11*	i	-1	-3	i	i	1.4%*	i
CCN(CC)c1ccc(C2C3CCCCC3(O)CCN2CC(=O)N2CCCCC2)cc1 (configuration not stated)	-5.9*	i	2	0	i	i	i	i
Fc1ccc(CSc2nnc(-c3ccccn3)o2)cc1	i	i	-2	-2	i	i	/	/
Cc1ccc(N2NC(=O)/C(=C/c3ccc(-c4ccc(Cl)c(C(=O)O)c4)o3)C2=O)cc1C	i	i	-3	-3	i	i	/	/
CSCC[C@H](NC(=O)OC(C)(C)C)c1nnc(SCc2ccccc2)o1	i	i	-2	-3	i	i	/	/
CN(CC(=O)Nc1ccccc1Br)C(=O)Cn1[nH]c(=O)c2ccccc2c1=O	/	i	/	/	/	/	/	/
C=CCOc1ccc(CNCC2CCCO2)cc1 (configuration not stated)	i	i	1	1	i	i	/	/
CC(=O)OCCCCCCCCCCC[N+]1(C)CCCCC1	-8.3*	i	2	-1	i	i	27%*	i
COc1cccc(NC(=O)CN2CCN(c3ccccc3F)CC2)c1	-5.9*	i	-2	-1	i	i	i	i
COc1ccc(Cc2nnc(NC(=O)c3ccccc3F)s2)cc1OC	i	i	-1	-2	i	i	/	/
COc1cc(C=Nc2cccc(C)c2)c(O)c([N+](=O)[O-])c1	-6.9*	i	0	0	i	i	68%*	i
CCOC(=O)c1ccc(NS(=O)(=O)c2ccc3c(c2)NC(=O)CCS3)cc1	-5.1*	i	-2	-2	i	i	64%*	i
Cc1ccc(C(C)NC(=S)NCc2ccc(F)cc2)cc1C (configuration not stated)	-5.1*	i	-3	-2	i	i	71%*	i
O=C(Nc1cccc(C(=O)N2CCCCC2)c1)c1ccccc1Br	-5.2*	i	-6	-2	i	i	25%*	i

Screening results: PubChem BioAssay, several laboratories
